Data published in PMC2756606 (Organic letters, 2009).
Read-outs that look alike come from different tables or passages of the source.

What was measured:
[1] = biological target: δOR (δ-opioid receptor) in HCT116 colon carcinoma cells engineered to express the δOR (Homo sapiens, UniProt P41143); test: competitive binding assay, time-resolved fluorescence; conditions: TRF competitive binding; HCT116 cells expressing δOR
Summary of the method: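 Purified test compounds were run in a competition format on whole HCT116 colon carcinoma cells engineered to express δOR. Ki was derived from a fitted competition curve, with R2 reported for the fit.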

[2] = system: mouse-isolated vas deferens, δ-opioid receptor (antagonism of δ-agonist DPDPE); test: mouse-isolated vas deferens; assay type: biochemical; conditions: MVD assay against δ-agonist DPDPE; n=8
[3] = system: HCT116/δOR and parental HCT116 tumors in SCID mice; assay type: in vivo, mouse; conditions: 10 μg i.v. (tail vein), 15 min post-injection, not shown
[4] = biological target: δ-opioid receptor; conditions: cited from earlier work

Which “affinity of labeled ligand compared with unlabeled counterpart (ligand 6)” value [1] does the source give for `CC[N+]1=C(C=CC=CC=C2N(CCCCCC(=O)NCCN3C(=O)CC(SCCC(=O)NCCCC[C@H](NC(=O)[C@@H]4Cc5ccccc5CN4C(=O)[C@@H](N)Cc4c(C)cc(O)cc4C)C(=O)O)C3=O)c3ccc(S(=O)(=O)O)cc3C2(C)C)C(C)(C)c2cc(S(=O)(=O)[O-])ccc21` (some centres unmarked) [Ligand 1] here?
The value was “equipotent to its unlabeled counterpart”.

What about the “inhibitory potency, Ke” value [2] of the same compound?
The value was 0.037 ± 0.009 nM.

And the “systemic distribution, fluorescence intensity maps” value [3]?
The value was “systemic presence of the compound with high intensity throughout the animal”.

For Dmt-Tic-Lys-NH2, which Ki ([4]; reported radioligand binding assays, compared with TRF results) is on record?
The Ki was 0.71 nM.

With H-Dmt-Tic-Lys(Ac)-OH as the compound, how does the Ki ([4]; δ-receptor affinity in radioligand binding assays) read?
Its Ki is 0.047 nM.
